SF1 activator: activators of human nuclear receptor SF-1; AID 522; hit rate 1.9% among 65,000; CHO-K1 Gal4-SF-1 LBD luciferase reporter; % increase over DMSO SF-1-specific signal; activation, % at 10 µM;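 active = activation above the mean activation of all tested compounds plus 3 SD, cut at about 50% in these data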
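material = CHO-K1 cells with Gal4–hSF-1 LBD chimera plus Gal4-driven luciferase | compound = 10 µM single point, 1% DMSO | incubation = 20 h compound exposure at 37 °C after 1 h cell settling | measured by = SteadyLite luciferase luminescence | evaluation = percent activation relative to DMSO median and mock-transfected background | control set = DMSO negative control and −SF1 background wells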
TNAP act mid DEA: human TNAP activation, intermediate phosphate acceptor; 64,000 tested, under 10 active; P05186; purified TNAP, CDP-star luminescence, 100 mM DEA, 30 min; hits give high values; scale: 0 levamisole-inhibited, 1 vehicle-only enzyme; activation factor at 20 µM;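 active = activation factor of at least 2 at 20 µM, relative to controls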
MT1-MMP txn act: MT1-MMP promoter transcription activation. hit rate 0.16% among 86,000. AID 750. HT1080 MT1-MMP promoter luciferase reporter, luminescence, overnight; hits give high values. activation factor at 10 µM;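 active = activation factor of at least 2 for MT1-MMP transcription at 10 µM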
RORA act: activates the human nuclear receptor RORA. P35398. hit rate 1.5% among 65,000. activation, % at 10 µM. CHO-K1 Gal4-RORA LBD luciferase reporter, luminescence; percent increase over mock-subtracted basal signal;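 active = activation above the mean of all tested compounds plus 3 SD, cut at about 49% in these data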;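 note: 0% = DMSO-treated RORA cells and 100% = added signal equal to DMSO minus mock-transfected cells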
Target sequence (P35398 whole entry, looked up, the tested form may be a part): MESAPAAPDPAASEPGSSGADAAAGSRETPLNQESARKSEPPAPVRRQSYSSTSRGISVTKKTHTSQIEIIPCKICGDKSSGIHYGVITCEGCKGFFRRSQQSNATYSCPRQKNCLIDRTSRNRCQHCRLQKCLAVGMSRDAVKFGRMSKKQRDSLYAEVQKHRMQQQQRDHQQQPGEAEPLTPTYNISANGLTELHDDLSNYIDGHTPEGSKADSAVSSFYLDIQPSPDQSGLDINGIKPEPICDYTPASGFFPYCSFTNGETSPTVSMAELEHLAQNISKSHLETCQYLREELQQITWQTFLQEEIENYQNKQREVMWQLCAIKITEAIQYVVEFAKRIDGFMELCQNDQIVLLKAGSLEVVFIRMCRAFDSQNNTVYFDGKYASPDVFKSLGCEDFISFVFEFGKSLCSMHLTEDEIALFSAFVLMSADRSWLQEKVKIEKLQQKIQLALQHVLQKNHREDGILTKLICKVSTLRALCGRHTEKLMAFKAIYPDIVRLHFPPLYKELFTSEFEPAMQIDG
MMP13 inh: blocks human MMP13 activity. AID 570. MMP-13 fTHP FRET cleavage, Mca fluorescence. hit rate 0.07% among 65,000. P45452. inhibition, % at 4 µM;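 active = inhibition above the mean of compound-free control plate wells plus 3 SD, cut at about 14% in these data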;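 note: 0% = DMSO wells and 100% = wells with reference MMP-13 inhibitor after basal subtraction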
Starred values were filed as active, the others as inactive; . = no result given. Hits are enriched below; roughly 2.1% of the tested compounds scored in any of these assays.

SMILES	SF1 activator	TNAP act mid DEA	MT1-MMP txn act	RORA act	MMP13 inh
COc1ccc(CCN2C(=S)NC3CC2(C)Oc2ccc([N+](=O)[O-])cc23)cc1OC (configuration not stated)	.	.	1.1	.	.
O=C(Nc1cccc(F)c1)c1ccc2c(c1)OCO2	62*	0.9	1.1	31	4
Cc1oncc1C(=O)NC(C)C	.	.	1.3	.	.
Cc1cc(C(=O)N[C@@H](c2ccccc2)[C@]2(C)C[C@H]2[C@@H](C)C(=O)Nc2ccc3ccccc3c2)n(C)n1	.	.	1.3	.	.
O=C(Cn1cnc2ccccc2c1=O)NCc1ccc2c(c1)OCO2	.	.	1.1	.	.
CCOC(=O)N1CCN(c2cc(C)c(C(C)=O)cc2F)CC1	-14	1	1	15	3
NC(=O)c1cc(Cc2ccccc2)sc1NC(=O)c1ccco1	140*	0.9	1.5	80*	-7
CCN(CC)c1ccc(NC(=O)C2CC3CCC2C3)cc1 (configuration not stated)	50	0.9	1.7	55*	0
CC(C)c1nnc(NC(=O)c2cccs2)s1	104*	0.9	1.3	76*	-8
CC(=NCCCn1ccnc1)c1c(-c2ccccc2)[nH]n(-c2nc3ccccc3s2)c1=O	.	.	1.1	.	.
Cc1ccc(/C=c2/sc3n(c2=O)CCCN=3)o1	.	.	1.7	.	.
Fc1cccc(Nc2ncnc3c2cnn3-c2ccccc2)c1	57*	0.8	1.3	102*	-11
O=C(Nc1ccc2c(c1)OCO2)c1ccc(Br)s1	49	0.9	.	69*	4
CC1=CCC(C(=O)O)(C(=O)N/N=C/c2cccs2)C(c2ccc([N+](=O)[O-])cc2)C1 (configuration not stated)	.	.	1.2	.	.
COc1cccc(C(=O)/C=C/Nc2cc(C)ccc2O)c1	56*	1	1.5	22	4
NC(=O)c1oc2ccccc2c1NC(=O)c1ccc(F)cc1	6	0.9	1.1	-10	-4
C=CCOc1ccc2c(c1)C(=NO)c1cc(OCC=C)ccc1-2	.	.	1.5	.	.
C=CCOc1ccc(/C=C/C(C)=N\O)cc1	20	0.9	1.1	86*	2
CC(C)CC(=O)Nc1ccc(-c2cn3ccsc3n2)cc1	52*	0.9	0.6	52*	2
O=C(c1ccccc1)c1ccc(N2CCCC2)cc1	77*	0.9	1.4	30	0
Cc1ccc(NC2=CC(=O)CC(c3ccco3)C2)c(N)c1 (configuration not stated)	58*	0.9	1.2	50*	5
COC(=O)c1ccc(CSc2nc3scc(-c4cccs4)c3c(=O)[nH]2)o1	5	0.9	1.1	7	17*
Nc1c(C(=O)c2ccccc2)oc2ccc(Br)cc12	140*	0.8	1.9	53*	-5
O=c1c2c(nc3cc(-c4ccccc4)[nH]n13)CCC2	60*	1.1	1.1	39	-47
Cc1c(-c2nc(N)nc(Nc3ccccc3)n2)oc2ccccc12	162*	0.9	2*	89*	-1
SMILES	SF1 activator	TNAP act mid DEA	MT1-MMP txn act	RORA act	MMP13 inh
O=C(CCn1c(=O)c2ccccc2n(CC(=O)NC2CCCC2)c1=O)NCc1ccco1	.	.	1.1	.	.
O=C(Nc1ccc2nc(-c3ccc(Br)o3)[nH]c2c1)c1ccco1	30	0.9	1.3	55*	-2
COC(=O)CSc1nc2cc(C)ccc2cc1C#N	100*	0.9	2*	17	7
O=C(Nc1ccccc1)OCC1CCCN2CCCCC12 (configuration not stated)	.	0.9	.	.	.
COc1ccc(NC(=O)Nc2ccc(N(C)C)cc2)cc1	29	0.9	1.2	58*	5
O=c1c2ccccc2nnn1CSc1ccc2c(c1)OCCO2	77*	.	1.4	38	-1
Cc1ccc(C(=O)N2c3ccccc3N(Cc3ccccc3)C(=O)C2(C)C)cc1	.	.	1.2	.	.
COc1ccc(CCC(=O)Nc2ccc3c(c2)OCCO3)cc1	-13	0.9	1.3	56*	2
Cc1cnc(NC(=O)CSc2nnc(COc3c(C)cccc3C)o2)s1	-1	0.9	1.2	-11	-14
Cc1ccc(NC(=O)N2CCC(C(=O)NCc3ccccc3)CC2)cc1	21	1	1	-20	-1
COc1ccc2c(c1)[nH]c1c(=O)n(CC3CCCO3)cnc12 (configuration not stated)	51*	0.9	.	17	-7
Cn1c(NCc2ccccc2O)nc2ccccc21	49	1.1	1.2	27	6
O=C(Nc1ccc2c(c1)OCO2)c1cccs1	61*	0.9	1.4	26	3
O=C(Nc1ccccc1)Nc1nccs1	.	.	1.3	.	.
Cc1cc2nc3c(c(=O)n2[nH]1)CCCC3	15	1	1.1	-1	-22
CCOC(=O)c1[nH]c2cc(OC)c(OC)cc2c1N	.	.	1.1	.	.
Fc1cccc(Cl)c1Cn1nnc(-c2ccc3c(c2)OCO3)n1	70*	0.9	1.2	56*	0
CCOc1ccccc1NC1c2ccccc2C(=O)N1c1ccc(C)cn1 (configuration not stated)	13	0.9	1.1	63*	9
CC(=O)c1cnc2c(-c3ccc(Cl)cc3)cnn2c1C	.	.	2.1*	.	.
COc1ccccc1C(=O)Nc1ccc2c(c1)OCO2	.	0.9	.	.	.
C=CCSc1nc2ccccc2c(=O)[nH]1	13	0.9	1.1	-15	3
O=S(=O)(NCC1CCCO1)c1ccc(S(=O)(=O)N(Cc2ccccc2F)C2CCCCC2)cc1 (configuration not stated)	.	.	1.3	.	.
CCOc1ccc(-c2cc3nc(C4CCN(C(=O)OC(C)(C)C)CC4)c(C(=O)O)cn3n2)cc1	3	0.9	1.1	13	-42
Cc1ccc(NC(=O)c2cc(N(C)C)ccc2[P+](=O)O)cc1	14	1	1.4	69*	-10
c1csc(-c2nnsc2-c2nc3ccccc3[nH]2)c1	21	1	1.3	10	-1
SMILES	SF1 activator	TNAP act mid DEA	MT1-MMP txn act	RORA act	MMP13 inh
CC(C)(C)C1CCc2onc(C(=O)Nc3cccnc3)c2C1 (configuration not stated)	-15	0.8	1	8	2
COc1c(F)c(F)c(C(=O)Nc2ccc(N3CCN(Cc4ccccc4)CC3)cc2)c(F)c1F	.	.	0.9	.	.
Cn1c(NC(=O)CCC2CCCCC2)cc(=O)n(C)c1=O	92*	1	1.5	38	-4
CN1C[C@@H]2C(c3ccc(C(F)(F)F)cc3)C3(c4ccc(C#N)cc4)CC2(C3)[C@H]1c1ccccc1 (some centres not stated)	.	.	1.3	.	.
Cn1c(CSc2ccccc2)c(C#N)c2ccccc21	27	0.9	1.7	61*	1
CCn1c(SCC(=O)c2cccs2)nnc1-c1ccco1	54*	0.9	1.3	7	-2

High-throughput results as filed in PubChem BioAssay.
